These results are taken from ChEMBL document CHEMBL4130552, “Design, synthesis and biological evaluation of novel benzimidazole amidines as potent multi-target inhibitors for the treatment of non-small cell lung cancer” (Eur J Med Chem, 2018).

The nature of assay [1]: Selectivity ratio of IC50 for human A549 cells to IC50 for human SW620 cells. The format is functional.
Assay [2] can be described thus: Selectivity ratio of IC50 for human HeLa cells to IC50 for human SW620 cells. The class given is functional.
The nature of assay [3]: Selectivity ratio of IC50 for human CFPAC-1 cells to IC50 for human SW620 cells. The format is functional.
Assay [4] concerns A549. Description: Antiproliferative activity against human A549 cells after 72 hrs by MTT assay. The format is functional, cell-based. Particulars: A549, 72 h. In a few lines:
(§1)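 Cells seeded at 5000/well on day 0 in medium with 10% FBS, 2 mM L-glutamine, penicillin/streptomycin, 37 °C, 5% CO2. Compounds added at five 10-fold dilutions with DMSO ≤0.1%, then 72 h exposure. MTT absorbance converted to percentage growth versus untreated wells. IC50 by linear regression between bracketing concentrations. Quadruplicate points, three independent experiments.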
(In general: Tetrazolium dyes change colour on reduction, which living cells bring about.)

Assay [5] concerns SW-620. Put plainly: Antiproliferative activity against human SW620 cells after 72 hrs by MTT assay. Particulars: SW-620, 72 h. The format is functional, cell-based. The procedure, abridged: as §1
The test system of assay [6] is WI-38. Put plainly: Antiproliferative activity against human WI38 cells after 72 hrs by MTT assay. The class given is cell-based. As to conditions: WI-38, 72 h. The procedure, abridged:
as §1

Assay [7] relates to HeLa. Description: Antiproliferative activity against human HeLa cells after 72 hrs by MTT assay. The class given is functional, cell-based. In a few lines:
as §1

The test system of assay [8] is CFPAC-1. Put plainly: Antiproliferative activity against human CFPAC-1 cells after 72 hrs by MTT assay. As to conditions: CFPAC-1, 72 h. The class given is functional, cell-based. In a few lines: as §1

A word on the IC50: it is the concentration needed to halve the response being measured. Regarding `Cl.Clc1ccc(Cn2cc(COc3ccc(-c4nc5cc(C6=NCCN6)ccc5[nH]4)cc3)nn2)cc1`, the “Ratio IC50” value in assay [1], in assay [2] and in assay [3] was greater than 100 throughout. Besides, the IC50 in assay [4] is 9.34 µM; in assay [5] it was 0.05 µM; in assay [6] it was 5.77 µM; in assay [7] it was 5.06 µM; in assay [8], 6.82 µM.
